Published values of several laboratories.
Protocols differ between the studies behind these lines.

O=C(O)c1ccc(C(c2c[nH]c3ccccc23)c2c[nH]c3ccccc23)cc1  inhibition (DU-145; cell growth or viability, MTT; 100 µM, 48 h): 34%
COc1ccc(-c2ccc(-c3ccc(C(=N)N)nc3)s2)cc1  GI50 (SF-295; cell growth or viability, SRB): 1.71 µM
COc1cc2c(cc1O)CCN(Cc1cccc(O)c1)C2  GI50 (DU-145; cell growth or viability, WST-1; 96 h): > 100 µM
COc1cc(Nc2nccc(-c3cnn4nc(OC)ccc34)n2)cc(C(F)(F)F)c1  IC50 (LOU-NH91; cell growth or viability, ATP luminescence): 0.19 µM
COc1ccc(-c2ccc(-c3ccc(C(=N)N)nc3)s2)cc1Cl  GI50 (SF-295; cell growth or viability, SRB): 1.8 µM
CC(C)n1cc(C(c2ccc(/C=C/C(=O)O)s2)c2cn(C(C)C)c3ccccc23)c2ccccc21  inhibition (DU-145; cell growth or viability, MTT; 100 µM, 48 h): 94%
COc1ccc2c(N(C)c3ccc(/C(C)=N/OCCN)cc3)c3c(Cl)coc3nc2c1  inhibition (LNCaP; cell migration; 1 µM, 24 h): 70%
Cn1cc(C(c2ccc(C(=O)O)cc2)c2cn(C)c3ccccc23)c2ccccc21  inhibition (LNCaP; cell growth or viability, MTT; 100 µM, 48 h): 95%
COc1cccc(Oc2ccccc2NC(=O)CNC(=O)c2cccc3ccccc23)c1  GI50 (MOLT-4; cell growth or viability, SRB; 48 h): 0.661 µM
COc1ccc(CN2CCc3cc(OS(N)(=O)=O)c(OC)cc3C2)cc1OC  GI50 (DU-145; cell growth or viability, WST-1; 96 h): 8.54 µM
CC(C)C[C@H](NC(=O)[C@H](Cc1ccccc1)NC(=O)c1cnccn1)B(O)O  IC50 (LN-229; cell growth or viability, ATP luminescence): 0.0079 µM
COc1ccc(CN2CCc3cc(OS(N)(=O)=O)c(OC)cc3C2)cc1  GI50 (DU-145; cell growth or viability, WST-1; 96 h): 57.2 µM
O=C1Nc2ccccc2C1=NNc1nnc2n1N=C(c1ccccc1)CS2  inhibition (DU-145; cell growth or viability, SRB; 10 µM): 16%
COc1cc2c(cc1O)CCN(Cc1cccc(OC(F)(F)F)c1)C2  GI50 (DU-145; cell growth or viability, WST-1; 96 h): 55 µM
Cc1cccc2c(C(c3ccc(/C=C/C(=O)O)s3)c3c[nH]c4c(C)cccc34)c[nH]c12  inhibition (DU-145; cell growth or viability, MTT; 100 µM, 48 h): 78%
